SMILES strings stand for the structures. Active and inactive are the calls of the source. The calls are words filed in the database; no cut-off is given here.

Experimental findings from ChEMBL document CHEMBL1122704, “Syntheses and anthelmintic activity of alkyl 5(6)-(substituted-carbamoyl)- and 5(6)-(disubstituted-carbamoyl)benzimidazole-2-carbamates and related compounds” (1984) are described below.

Assay [1] deals with Rattus norvegicus. The experiment in a line: Compound was evaluated for the biological activity against Hymenolepsis nana (rats) at the 25 mg/kg. The class given is functional. In outline:
(§1)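 Male rats (25–35 g) infected orally with 200 viable eggs. Infection confirmed by ovoscopic examination on days 17–20 postinoculation. Positive rats dosed orally on day 20 ± 1, initially 250 mg/kg × 1, then lower doses for dose–response. Method of Steward.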

Assay [2] has as its system Rattus norvegicus. The experiment in a line: Compound was evaluated for the biological activity against Hymenolepsis nana (rats) at the 100 mg/kg. The assay is classed as functional. In a few lines: as §1
For assay [3], the system named is Rattus norvegicus. The experiment in a line: Compound was evaluated for the biological activity against Hymenolepsis nana (rats) at the 50 mg/kg. The assay is classed as functional. In a few lines: as §1
For assay [4], the system named is Nippostrongylus brasiliensis. The experiment in a line: Anti-nematode activity against Nippostrongylus brasiliensis in rats at 250 mg/kg; Insignificant activity. The assay is classed as functional.
Assay [5] has as its system Cricetinae gen. sp. Description: Compound was evaluated for the biological activity against Ancylostoma ceylanicum in hamsters at the 10 mg/kg. The assay is classed as functional, Cricetulus griseus. In outline: (§2)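 Hamsters of either sex (40–60 g) infected orally with 60 third-stage larvae. Test compound given orally as a single dose on day 20 ± 1 postinfection, starting at 250 mg/kg × 1. Lower doses were used for active compounds to establish dose–response. Method of Ray et al. as modified locally.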

Assay [6] has as its system Rattus norvegicus. Description: Compound was evaluated for the biological activity against Hymenolepsis nana (rats) at the 250 mg/kg. The assay is classed as functional. In outline: as §1
The subject of the next assay is Ancylostoma ceylanicum. The experiment in a line: Compound was evaluated for the biological activity against Ancylostoma ceylanicum in hamsters at the 250 mg/kg. The assay is classed as functional. In a few lines: as §2
Assay [7] has as its system Cricetinae gen. sp. Description: Compound was evaluated for the biological activity against Ancylostoma ceylanicum in hamsters at the 100-25 mg/kg. The class given is functional, Cricetulus griseus. In a few lines:
as §2

Consider `COC(=O)Nc1nc2cc(C(=O)NCc3ccco3)ccc2[nH]1`, for which the Activity with Rattus norvegicus [1] came to 100%; in the assay on Rattus norvegicus [2], 100%; with Rattus norvegicus [3], 100%; in the assay with Cricetinae gen. sp. [5], 57%; with Rattus norvegicus [6], 100%; in the assay on Ancylostoma ceylanicum it was 100%. The molecule also displayed an Activity in the assay on Cricetinae gen. sp. [7] of 100%. The result in assay [4] was inactive.
